Laboratory results reported in ChEMBL document CHEMBL1132342, “Novel hypotensive agents from Verbesina caracasana. 6. Synthesis and pharmacology of caracasandiamide” (1999).
Several values for one entry are separate records, joined by “and”; a condition that tells them apart may be missing. Equal entries are not always repeated.

How the values were obtained:
[1] = system: Rattus norvegicus; assay: Change in diastolic blood pressure after iv administration of 800 ug/Kg in anesthetized rats; type: functional, Artery
Method in brief: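 Adult male Wistar rats under ip ethylurethane (10% w/v in saline, 1 mL/kg) with tracheal cannula and spontaneous breathing, kept at 37 °C. Arterial BP was recorded by femoral artery catheter; compound in saline (50 µL) was given via femoral vein at 50–3200 µg/kg, ratio 2.0. Peak change is given as mean ± SE, n = 12 (n = 7 at 3200 µg/kg).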

[2] = system: Rattus norvegicus; assay: Change in heart rate after iv administration of 400 ug/Kg in the presence of acetylcholine (agonist) in anesthetized rats; type: functional
Method in brief: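 Urethane-anesthetized male Wistar rats (16 rats, two equal groups) received 400 or 1600 µg/kg compound iv. Cardiovascular responses to iv agonist boluses (noradrenaline 1 µg/kg, acetylcholine 2.50 µg/kg, adrenaline, isoprenaline) were measured before and after compound dosing. Peak responses are given as mean ± SE; p < 0.05 versus control mean.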

[3] = system: Rattus norvegicus; assay: Change in heart rate after iv administration of 800 ug/kg compound (treatment with papaverine(1 mg/kg/min, iv))in anesthetized rats; type: functional
Method in brief: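 Urethane-anesthetized male Wistar rats, 6 per group, received iv doses of 200-1600 µg/kg (ratio 2.0) given alone or under a pretreatment. Pretreatments were continuous iv papaverine infusion (1 mg/kg/min), reserpine 5 mg/kg/day ip for 2 days, or hexamethonium 5 mg/kg iv. Peak changes in femoral arterial BP and HR were recorded; values are mean ± SE.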

[4] = system: Rattus norvegicus; assay: Change in mean aortic flow after iv administration of 50 ug/Kg in anesthetized rats; type: functional
Method in brief: (§1)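 Male Wistar rats (299 ± 3 g) were anesthetized with ethylurethane ip, tracheally cannulated and breathing spontaneously, at 37 °C, and stabilized for 60 min. Doses of 50-3200 µg/kg (ratio 2.0) in saline were injected by femoral vein, 50 µL each. Recordings: femoral arterial BP, electromagnetic abdominal-aortic flow, SV from integrated pulsatile flow, polygraphic RF. Peak changes, mean ± SE, n = 12 (n = 7 at 3200).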

[5] = system: Rattus norvegicus; assay: Maximum rate of rise of the left ventricular isovolumetric pressure was measured after iv administration of 1600 ug/Kg in the presence of acetylcholine (agonist) in anesthetized rats; type: functional, Heart left ventricle
Method in brief: (§2)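 Anesthetized male Wistar rats, two groups of 8, received 400 or 1600 µg/kg iv. Before and after this dose, iv agonist challenges were given: noradrenaline 1 µg/kg, adrenaline, acetylcholine 2.50 µg/kg, or isoprenaline. Systolic/diastolic BP, heart rate and dP/dt responses were recorded before (control) and after dosing; significance was set at p < 0.05 versus control.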

[6] = system: Rattus norvegicus; assay: Maximum rate of rise of the left ventricular isovolumetric pressure was measured after iv administration of 400 ug/Kg in the presence of acetylcholine (agonist) in anesthetized rats; type: functional, Heart left ventricle; method in brief: as §2
[7] = system: Rattus norvegicus; assay: Change in respiratory frequency after iv administration of 800 ug/Kg in anesthetized rats; type: functional; method in brief: as §1
[8] = system: Rattus norvegicus; assay: Maximum rate of rise of the left ventricular isovolumetric pressure after iv administration of 800 ug/Kg compound (treatment with hexamethonium (5 mg/Kg, iv)in anesthetized rats; type: functional, Heart left ventricle
Method in brief: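 Anesthetized rats, n = 6 per group, received iv doses of 200–1600 µg/kg (ratio 2.0) either alone (control) or under pretreatment: continuous iv papaverine infusion 1 mg/kg/min, reserpine 5 mg/kg/day ip for 2 days, or hexamethonium 5 mg/kg iv. Peak changes in BP, heart rate and dP/dt recorded; means ± SE, p < 0.05 versus control.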

What does the source list for `COc1ccc(C2C(c3ccc(OC)c(OC)c3)[C@H](C(=O)NCCCC/N=C(\N)NCC=C(C)C)[C@@H]2C(=O)NCCCC/N=C(\N)NCC=C(C)C)cc1OC` (stereo not given in full) [CARACASANDIAMIDE]?
BP [1]: -31 mmHg; Change in BP [1]: -40%; Heart rate [2]: -30 beats min-1; Heart rate [3]: -17 beats min-1; Change in mean aortic flow [4]: 26%; Mean aortic flow [4]: 19 mL/min; dP/dt [5]: -6821 mmHg s-1; dP/dt [6]: -5820 mmHg s-1; Change in respiratory frequency [7]: -15 beats min-1 and -16%; dP/dt [8]: 4965 mmHg s-1
